In ChEMBL document CHEMBL1145777 (J Med Chem, 2003):

Assays:
[1] = biological target: T1, Mu-type opioid receptor (Homo sapiens, UniProt P35372); assay: Incorporation of [35S]GTP-gamma-S, into CHO membranes expressing human Opioid receptor mu 1; assay type: functional
[2] = biological target: T2, Kappa-type opioid receptor (Homo sapiens, UniProt P41145); assay: (§1) Incorporation of [35S]GTP-gamma-S, into CHO membranes expressing human Opioid receptor kappa 1; assay type: functional
[3] = biological target: Kappa-type opioid receptor (Cavia porcellus) (UniProt P41144); assay: Ratio of binding affinity of Opioid receptor kappa 1 to Opioid receptor mu 1 to Opioid receptor delta 1; kappa:mu:delta = 7:3:1
Chain of Kappa-type opioid receptor (Cavia porcellus) (P41144 whole entry): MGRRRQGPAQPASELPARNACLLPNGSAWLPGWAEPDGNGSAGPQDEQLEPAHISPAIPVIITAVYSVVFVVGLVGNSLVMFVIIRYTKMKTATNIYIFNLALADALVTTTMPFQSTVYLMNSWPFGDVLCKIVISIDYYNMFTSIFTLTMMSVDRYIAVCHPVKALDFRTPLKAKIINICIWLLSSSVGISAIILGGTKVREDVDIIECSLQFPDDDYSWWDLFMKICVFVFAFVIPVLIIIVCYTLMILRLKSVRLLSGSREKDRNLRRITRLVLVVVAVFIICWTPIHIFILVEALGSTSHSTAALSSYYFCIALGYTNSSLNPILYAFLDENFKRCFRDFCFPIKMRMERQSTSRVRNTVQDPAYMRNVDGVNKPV

[4] = biological target: Kappa-type opioid receptor (Cavia porcellus, UniProt P41144); assay: Binding affinity towards Opioid receptor kappa 1 from guinea pig brain using [3H]U-69593 as radioligand
Chain of Kappa-type opioid receptor (Cavia porcellus, UniProt P41144) (P41144 whole entry): as above
Method in brief: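 Uses 1 nM [3H]U69,593 with guinea pig brain membrane protein (500 µg), 12 concentrations, 50 mM Tris-HCl pH 7.5, 60 min at 25 °C. Nonspecific binding with 10 µM naloxone. Filters pre-soaked in 0.1% polyethylenimine; bound label counted.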

[5] = biological target: Mu-type opioid receptor (Cavia porcellus, UniProt P97266); assay: Binding affinity towards Opioid receptor mu 1 from guinea pig brain using [3H]DAMGO as radioligand
Chain of Mu-type opioid receptor (Cavia porcellus, UniProt P97266) (P97266 whole entry): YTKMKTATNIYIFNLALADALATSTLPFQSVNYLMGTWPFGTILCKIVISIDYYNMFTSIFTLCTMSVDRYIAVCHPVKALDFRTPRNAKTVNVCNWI

[6] = biological target: T1, Mu-type opioid receptor; assay: Incorporation of [35S]- GTPgammaS into CHO membranes expressing human Opioid receptor mu 1
[7] = biological target: T2, Kappa-type opioid receptor; assay: as §1; assay type: functional; remark: listed apart in the source
[8] = biological target: Kappa-type opioid receptor (Cavia porcellus) (UniProt P41144); assay: Ratio of binding affinity of Opioid receptor kappa 1 to Opioid receptor mu 1 to Opioid receptor delta 1; kappa:mu:delta = 10:9:1
[9] = biological target: Kappa-type opioid receptor (Cavia porcellus) (UniProt P41144); assay: Ratio of binding affinity of Opioid receptor kappa 1 to Opioid receptor mu 1 to Opioid receptor delta 1; kappa:mu:delta = 12:4:1
[10] = Binding affinity towards Opioid receptor delta 1 from guinea pig brain using [3H]naltrindole as radioligand
[11] = biological target: Kappa-type opioid receptor (Cavia porcellus) (UniProt P41144); assay: Ratio of binding affinity of Opioid receptor kappa 1 to Opioid receptor mu 1 to Opioid receptor delta 1; kappa:mu:delta = 47:26:1
[12] = biological target: Kappa-type opioid receptor (Cavia porcellus) (UniProt P41144); assay: Ratio of binding affinity of Opioid receptor kappa 1 to Opioid receptor mu 1 to Opioid receptor delta 1; kappa:mu:delta = 9:5:1
[13] = biological target: Kappa-type opioid receptor (Cavia porcellus) (UniProt P41144); assay: Ratio of binding affinity of Opioid receptor kappa 1 to Opioid receptor mu 1 to Opioid receptor delta 1; kappa:mu:delta = 11:7:1
[14] = biological target: Kappa-type opioid receptor (Cavia porcellus) (UniProt P41144); assay: Ratio of binding affinity of Opioid receptor kappa 1 to Opioid receptor mu 1 to Opioid receptor delta 1; kappa:mu:delta = 5:4:1
[15] = biological target: Kappa-type opioid receptor (Cavia porcellus) (UniProt P41144); assay: Ratio of binding affinity of Opioid receptor kappa 1 to Opioid receptor mu 1 to Opioid receptor delta 1; kappa:mu:delta = 16:14:1
[16] = biological target: Kappa-type opioid receptor (Cavia porcellus) (UniProt P41144); assay: Ratio of binding affinity of Opioid receptor kappa 1 to Opioid receptor mu 1 to Opioid receptor delta 1; kappa:mu:delta = 26:81:1
[17] = biological target: Kappa-type opioid receptor (Cavia porcellus) (UniProt P41144); assay: Ratio of binding affinity of Opioid receptor kappa 1 to Opioid receptor mu 1 to Opioid receptor delta 1; kappa:mu:delta = 1:1:1

T2 sequence (P41145 whole entry): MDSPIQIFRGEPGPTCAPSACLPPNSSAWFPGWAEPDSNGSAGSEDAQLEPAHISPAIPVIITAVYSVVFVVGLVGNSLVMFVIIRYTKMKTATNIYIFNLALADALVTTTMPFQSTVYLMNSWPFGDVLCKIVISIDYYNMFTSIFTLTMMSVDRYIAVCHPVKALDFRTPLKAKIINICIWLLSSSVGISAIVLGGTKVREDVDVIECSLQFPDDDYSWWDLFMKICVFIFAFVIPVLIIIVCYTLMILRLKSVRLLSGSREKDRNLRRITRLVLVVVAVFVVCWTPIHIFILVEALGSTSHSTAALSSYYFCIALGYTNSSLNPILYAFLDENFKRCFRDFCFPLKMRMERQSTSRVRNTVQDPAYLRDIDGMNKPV
T1 sequence (P35372 whole entry): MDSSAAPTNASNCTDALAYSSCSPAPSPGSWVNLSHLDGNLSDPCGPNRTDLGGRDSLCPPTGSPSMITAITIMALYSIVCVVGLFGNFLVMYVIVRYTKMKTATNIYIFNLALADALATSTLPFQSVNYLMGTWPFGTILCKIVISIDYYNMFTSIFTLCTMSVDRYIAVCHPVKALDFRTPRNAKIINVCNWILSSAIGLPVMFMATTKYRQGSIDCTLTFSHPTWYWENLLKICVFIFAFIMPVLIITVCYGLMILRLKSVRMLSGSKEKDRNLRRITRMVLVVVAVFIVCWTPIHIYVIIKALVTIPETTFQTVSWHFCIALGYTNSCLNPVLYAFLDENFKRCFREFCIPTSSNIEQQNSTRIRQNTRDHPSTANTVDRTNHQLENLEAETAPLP

CC[C@@]12CCN(CC3CC3)C(C(=O)c3ccc(N)cc31)[C@@H]2C (single isomer, unassigned; (-))
Emax [1]: 10% | Emax [2]: 110% | Ratio [3]: 7

C[C@H]1C2Cc3cc4c(cc3[C@@]1(C)CCN2CC1CC1)[nH]c1ccccc14
Ki [4]: 9.6 nM

CC[C@@]12CCN(CC3CC3)C(C(=O)c3ccc(N)cc31)[C@@H]2C (single isomer, unassigned; (+)) [listing 1 of 2 here]
Ki [5]: 17 nM | Ki [4]: 91 nM

C[C@H]1C2C(=O)c3ccc(N)cc3[C@@]1(C)CCN2CC1CC1
EC50 [6]: 180 nM | Emax [1]: 80% | Emax [2]: 70% | Ki [5]: 3.6 nM | EC50 [7]: 9.7 nM | Ki [4]: 0.8 nM

C[C@H]1C2Cc3ccc(Nc4ccc(Cl)cc4)cc3[C@@]1(C)CCN2CC1CC1
Ki [5]: 3 nM | Ratio [8]: 10 | Ki [4]: 2.5 nM

C[C@H]1C2Cc3ccc(N4CCCCC4)cc3[C@@]1(C)CCN2CC1CC1
Ki [5]: 95 nM | Ratio [9]: 12 | Ki [10]: 3600 nM

C[C@H]1[C@H]2Cc3ccc(N)cc3[C@@]1(C)CCN2C[C@@H]1CCCO1
Emax [2]: 330% | Ki [5]: 14 nM | EC50 [7]: 70 nM | Ratio [11]: 47 | Ki [4]: 7.8 nM

C[C@H]1[C@H]2Cc3ccc(Nc4ccccc4)cc3[C@@]1(C)CCN2CC1CC1 (stereo in doubt; (+)12)
Ki [10]: 270 nM

C[C@H]1[C@H]2Cc3ccc(O)cc3[C@@]1(C)CCN2C[C@@H]1CCCO1
Emax [2]: 70% | Ki [5]: 0.17 nM | EC50 [7]: 4 nM | Ki [4]: 0.073 nM

CC[C@@]12CCN(CC3CC3)C(C(=O)c3ccc(N)cc31)[C@@H]2C (single isomer, unassigned; (+)) [listing 2 of 2 here]
Ratio [12]: 9

C[C@H]1[C@H]2Cc3ccc(O)cc3[C@]1(C)CCN2CC1CC1 (stereo in doubt)
Emax [2]: 90%

Cc1ccc(Nc2ccc3c(c2)[C@@]2(C)CCN(CC4CC4)C(C3)[C@@H]2C)cc1
Ki [5]: 0.91 nM | Ratio [13]: 11 | Ki [4]: 0.57 nM

COc1cccc(Nc2ccc3c(c2)[C@@]2(C)CCN(CC4CC4)C(C3)[C@@H]2C)c1
Ki [5]: 1.8 nM | Ki [4]: 1 nM

C[C@H]1C2Cc3ccc(NCc4ccc(Cl)cc4)cc3[C@@]1(C)CCN2CC1CC1
Ki [5]: 8.8 nM | Ki [4]: 7.2 nM

C[C@H]1[C@H]2Cc3ccc(Nc4ccccc4)cc3[C@@]1(C)CCN2CC1CC1
EC50 [6]: 15 nM | EC50 [7]: 3.8 nM

C[C@H]1C2Cc3ccc(N4CCOCC4)cc3[C@@]1(C)CCN2CC1CC1
Ratio [14]: 5 | Ki [10]: 2800 nM

C[C@H]1C2Cc3ccc(Nc4ccc(C(F)(F)F)cc4)cc3[C@@]1(C)CCN2CC1CC1
Ki [5]: 13 nM | Ratio [15]: 16 | Ki [4]: 11 nM

CC[C@@]12CCN(CC3CC3)C(C(=O)c3ccc(O)cc31)[C@@H]2C (single isomer, unassigned; (-))
Emax [1]: 70% | Emax [2]: 170%

C[C@H]1C2Cc3ccc(NCc4ccccc4)cc3[C@@]1(C)CCN2CC1CC1 (single isomer, unassigned; (-))
Ratio [16]: 26

C[C@H]1[C@H]2Cc3ccc(Nc4ccccc4)cc3[C@@]1(C)CCN2CC1CC1 (stereo in doubt; 10)
Ratio [13]: 11

C[C@H]1C2Cc3ccc(Nc4ccncc4)cc3[C@@]1(C)CCN2CC1CC1
Ki [5]: 18 nM | Ki [4]: 2.9 nM

C[C@H]1C2Cc3ccc(N=C(c4ccccc4)c4ccccc4)cc3[C@@]1(C)CCN2CC1CC1
Ki [5]: 360 nM | Ratio [17]: 1 | Ki [4]: 170 nM

C[C@H]1C2Cc3ccc(N(C)C)cc3[C@@]1(C)CCN2CC1CC1 (single isomer, unassigned; (+))
Ki [5]: 50000 nM | Ki [4]: 3000 nM

C[C@H]1[C@H]2Cc3ccc(O)cc3[C@]1(C)CCN2CC1CC1 (stereo in doubt; (-)2) [CYCLAZOCINE]
EC50 [7]: 1.2 nM

C[C@H]1C2Cc3ccc(NCc4ccccc4)cc3[C@@]1(C)CCN2CC1CC1 (stereo in doubt; 25)
Ki [10]: 57 nM

C[C@H]1C2Cc3ccc(N)cc3[C@@]1(C)CCN2CC1CC1
Ki [10]: 110 nM

C[C@H]1C2Cc3ccc(N(C)C)cc3[C@@]1(C)CCN2CC1CC1 (single isomer, unassigned; (-))
Ki [5]: 46 nM | Ki [4]: 18 nM
